Activity calls are given as the source filed them. The calls are words filed in the database; no cut-off is given here.
Key:
[1] = Cytotoxicity against human 8392B cells after 48 hrs by trypan blue exclusion assay; assay type: cell-based
In short: (§1)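 Human MV522 lung adenocarcinoma (target) and 8392 B-cell lymphoma/leukemia (nontarget) lines. Compounds were made as 1 mg/mL stocks in cell-culture-grade DMSO and diluted in sterile 10% DMSO/PBS just before addition. Cells were exposed continuously for 48 h, and controls received equal DMSO/PBS vehicle. Cell survival was scored at 48 h by trypan blue exclusion.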

[2] = Selectivity index, ratio of IC50 for human 8392B cells to IC50 for human MV522 cells; assay type: functional
[3] = Cytotoxicity against human MV522 cells after 48 hrs by trypan blue exclusion assay; assay type: functional, cell-based; conditions: MV522, 48 h; in short: as §1
MV522 = assay: In-vivo antitumor activity against human MV522 cells assessed as induction of tumor shrinkage in xenograft model at nontoxic dose; assay type: functional, cell-based

Row | SMILES | IC50 [1] [nM] | Ratio IC50 [2] | IC50 [3] [nM] | Activity (MV522)
1 | CC1=C(CCCOC(=O)N2CCCCC2)C2=C(C)C3(CC3)[C@@](C)(O)C(=O)C2=C1 | 7100 | 6 | 1200 | 
2 | CC1=C(CNS(N)(=O)=O)C2=C(C)C3(CC3)[C@@](C)(O)C(=O)C2=C1 | > 9300 | >31 | 300 | 
3 | CC1=C(CCCNS(=O)(=O)c2ccc(C)cc2)C2=C(C)C3(CC3)[C@@](C)(O)C(=O)C2=C1 |  |  | 580 | 
4 | CONC(=O)NCC1=C(C)C=C2C(=O)[C@](C)(O)C3(CC3)C(C)=C21 | > 9400 |  |  | 
5 | CC1=C(CNS(C)(=O)=O)C2=C(C)C3(CC3)[C@@](C)(O)C(=O)C2=C1 | > 9300 |  |  | 
6 | CC1=C(CCCNC(=O)N2CCC(N3CCCCC3)CC2)C2=C(C)C3(CC3)[C@@](C)(O)C(=O)C2=C1 | 9000 |  |  | 
7 | CC1=C(CCCNC(=O)NO)C2=C(C)C3(CC3)[C@@](C)(O)C(=O)C2=C1 | > 9000 |  |  | 
8 | CC1=C(CCCNS(N)(=O)=O)C2=C(C)C3(CC3)[C@@](C)(O)C(=O)C2=C1 | 54000 | 710 | 76 | Active
9 | CC1=C(CCCOC(=O)N2CCOCC2)C2=C(C)C3(CC3)[C@@](C)(O)C(=O)C2=C1 | 62200 |  |  | 
10 | CC1=C(CNC(=O)NCCO)C2=C(C)C3(CC3)[C@@](C)(O)C(=O)C2=C1 | > 9000 | >47 | 190 | 
11 | CC1=C(CCCNS(C)(=O)=O)C2=C(C)C3(CC3)[C@@](C)(O)C(=O)C2=C1 | 42000 | >150 | 280 | Active
12 | CC1=C(CO)C2=C(C)C3(CC3)[C@@](C)(O)C(=O)C2=C1 [IROFULVEN] | 76 |  | 170 | 
13 | CC1=C(CNC(=O)NCCCl)C2=C(C)C3(CC3)[C@@](C)(O)C(=O)C2=C1 | > 8500 |  |  | 
14 | CC1=C(CCCNC(=O)NCCO)C2=C(C)C3(CC3)[C@@](C)(O)C(=O)C2=C1 | > 2800 | >35 | < 80 | 
15 | CC1=C(CCCOC(=O)NCCCl)C2=C(C)C3(CC3)[C@@](C)(O)C(=O)C2=C1 |  |  | 57 | 
16 | CC1=C(CCCOC(=O)NCCO)C2=C(C)C3(CC3)[C@@](C)(O)C(=O)C2=C1 |  |  |  | Active
17 | CC1=C(CNC(=O)NO)C2=C(C)C3(CC3)[C@@](C)(O)C(=O)C2=C1 | 9800 | >51 | 190 | 
18 | CC1=C(CCCNS(=O)(=O)NO)C2=C(C)C3(CC3)[C@@](C)(O)C(=O)C2=C1 | 250 | 31 | 8 | 

Reference: ChEMBL document CHEMBL1156819, “Structure-activity studies of urea, carbamate, and sulfonamide derivatives of acylfulvene” (J Med Chem, 2010)
